Assay results published in ChEMBL document CHEMBL2169869, “Assay and inhibition of diacylglycerol lipase activity” (Bioorg Med Chem Lett, 2012).

Key:
[1] = target: T1, Fatty-acid amide hydrolase 1 (Rattus norvegicus, UniProt P97612); assay: Inhibition of rat histidine tagged FAAH expressed in Escherichia coli by coumarin ester substrate fluorescence assay
T1 sequence (P97612 whole entry): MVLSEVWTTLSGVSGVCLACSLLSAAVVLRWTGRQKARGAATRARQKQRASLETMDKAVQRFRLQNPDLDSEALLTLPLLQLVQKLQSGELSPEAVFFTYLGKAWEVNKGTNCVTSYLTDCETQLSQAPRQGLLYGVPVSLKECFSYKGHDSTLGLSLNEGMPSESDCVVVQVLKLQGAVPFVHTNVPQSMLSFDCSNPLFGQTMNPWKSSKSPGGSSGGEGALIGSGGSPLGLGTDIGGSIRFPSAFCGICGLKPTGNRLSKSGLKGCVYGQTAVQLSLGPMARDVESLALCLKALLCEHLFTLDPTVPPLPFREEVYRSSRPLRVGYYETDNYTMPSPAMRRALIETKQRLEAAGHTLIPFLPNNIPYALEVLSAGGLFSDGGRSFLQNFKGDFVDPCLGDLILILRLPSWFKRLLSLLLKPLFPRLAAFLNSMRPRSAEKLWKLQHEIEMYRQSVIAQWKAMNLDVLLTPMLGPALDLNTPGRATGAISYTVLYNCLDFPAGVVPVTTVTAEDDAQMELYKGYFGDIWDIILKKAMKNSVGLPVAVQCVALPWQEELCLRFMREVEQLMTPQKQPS

[2] = target: T2, Diacylglycerol lipase-alpha (Homo sapiens) (UniProt Q9Y4D2); assay: Inhibition of human DAGLalpha expressed in HEK293T cell membrane using [14C]SAG substrate at 10 uM using JZL184 pretreated protein in detergent free solution by […]; format: cell-based; settings: HEK-293T
T2 sequence (whole entry): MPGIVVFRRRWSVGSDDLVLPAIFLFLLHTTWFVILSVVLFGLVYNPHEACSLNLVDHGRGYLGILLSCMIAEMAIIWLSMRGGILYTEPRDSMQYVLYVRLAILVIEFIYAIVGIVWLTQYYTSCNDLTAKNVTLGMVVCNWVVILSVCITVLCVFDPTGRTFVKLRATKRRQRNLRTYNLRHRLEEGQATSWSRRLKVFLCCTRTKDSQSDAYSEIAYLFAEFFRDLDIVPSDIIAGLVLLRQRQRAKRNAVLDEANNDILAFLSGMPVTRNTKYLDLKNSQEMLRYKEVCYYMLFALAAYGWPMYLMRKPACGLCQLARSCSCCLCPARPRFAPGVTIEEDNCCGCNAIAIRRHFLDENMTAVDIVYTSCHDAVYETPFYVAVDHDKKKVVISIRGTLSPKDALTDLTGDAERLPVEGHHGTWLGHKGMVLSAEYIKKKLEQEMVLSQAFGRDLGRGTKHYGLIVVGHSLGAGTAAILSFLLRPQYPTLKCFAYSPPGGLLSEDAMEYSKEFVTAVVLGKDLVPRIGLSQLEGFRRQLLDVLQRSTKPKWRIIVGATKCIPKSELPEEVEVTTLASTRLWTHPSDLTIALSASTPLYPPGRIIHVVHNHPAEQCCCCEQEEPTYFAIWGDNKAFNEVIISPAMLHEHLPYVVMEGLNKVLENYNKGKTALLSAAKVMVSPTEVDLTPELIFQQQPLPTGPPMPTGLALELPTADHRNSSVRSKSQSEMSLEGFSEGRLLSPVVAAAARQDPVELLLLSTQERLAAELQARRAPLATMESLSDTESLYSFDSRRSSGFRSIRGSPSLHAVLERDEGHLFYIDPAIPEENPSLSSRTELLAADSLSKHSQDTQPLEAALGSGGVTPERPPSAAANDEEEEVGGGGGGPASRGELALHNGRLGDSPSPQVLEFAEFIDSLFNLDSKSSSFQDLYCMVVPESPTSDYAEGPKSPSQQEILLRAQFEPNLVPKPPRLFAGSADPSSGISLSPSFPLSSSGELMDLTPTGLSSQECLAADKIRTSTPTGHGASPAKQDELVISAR

[3] = target: T2, Diacylglycerol lipase-alpha (Homo sapiens); assay: Inhibition of human DAGLalpha expressed in HEK293T cell membrane using [14C]SAG substrate at 10 uM in presence of 0.015% Triton X-100 by scintillation counting based radio-TLC assay; format: cell membranes; settings: HEK-293T
Summary of the method: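 Sonicated HEK293T protein (100 μg) in 50 mM Tris pH 7.4 with 10 mM CaCl2. Inhibitor in DMSO (10% DMSO standard) preincubated 15 min at 37 °C. [14C]SAG was added to 20 μM final for 20 min at 37 °C, with Triton X-100 where the line states it. Quenched with 2:1 CHCl3/MeOH. Silica TLC in CHCl3/MeOH/NH4OH 86:14:0.75, then 12 h phosphorimaging. Activity = (2-AG+AA)/(2-AG+AA+SAG). Background-subtracted; n=1–2.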

[4] = Inhibition of bacterial lipoprotein lipase by FRET assay; set-up: species or system Bacteria
Summary of the method: (§1)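 Purified enzymes: bacterial lipoprotein lipase (0.46 μg) or porcine pancreatic lipase type II (1.0 μg, suspended in 1:9 DMSO/water). Run in 50 mM Tris pH 7.4 with 10 mM CaCl2. Substrate was the pyrene-dinitrophenyl ether lipid FRET reporter at 25 μM, with compounds screened at 10 μM. Fluorescence was read at ex 320/em 400 nm, and percent inhibition was taken at 1.5 h; n = 1 or 2.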

[5] = Inhibition of porcine pancreatic lipase type 2 by FRET assay; set-up: species or system Sus scrofa; summary of the method: as §1

Structure (SMILES)	IC50 [1] [µM]	inhibition [2] [%]	inhibition [3] [%]	IC50 [4] [µM]	IC50 [5] [µM]
O=C(Oc1ccc([N+](=O)[O-])cc1)N1CCC(C(O)(c2ccc3c(c2)OCO3)c2ccc3c(c2)OCO3)CC1	0.974	44	37	–	–
CCCCCCCCCCC[C@@H](C[C@@H]1OC(=O)[C@H]1CCCCCC)OC(=O)[C@H](CC(C)C)NC=O [ORLISTAT]	–	–	–	0.1	< 0.001
